# How the values were obtained:
# [1] = biological target: T1, Growth hormone secretagogue receptor type 1 (Homo sapiens, UniProt Q92847); assay: Ability to inhibit ghrelin induced increase in intracellular [Ca2+] in CHO-K cells was determined by FLIPR assay; assay type: functional, cell-based
# In short: (§1)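 Antagonist mode in CHO-K cells stably expressing human GHS-R, grown to confluency overnight. Cells were loaded with Fluo-4 AM plus probenecid in DPBS for 1–3h in the dark at room temperature, then washed. Compound was added in 0.1% BSA/4% DMSO DPBS and read for 3min. Ghrelin was then added and read a further 3min at ex 488/em 520nm. IC50 from sigmoidal fit.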
# [2] = biological target: T1, Growth hormone secretagogue receptor type 1; assay: Ability to displace [125I]ghrelin from cloned human GHS-R expressed in CHO-K cells was determined (Kd of ghrelin is 0.4 nM); assay type: cell-based
# [3] = biological target: T1, Growth hormone secretagogue receptor type 1; assay: Binding affinity to displace [125I]ghrelin from cloned human GHS-R expressed in CHO-K cells was determined (Kd of ghrelin is 0.4 nM); assay type: cell-based
# [4] = biological target: T1, Growth hormone secretagogue receptor type 1; assay: Ability to inhibit ghrelin induced increase in intracellular [Ca2+] in CHO-K cells; assay type: functional, cell-based; in short: as §1
# [5] = biological target: Growth hormone secretagogue receptor type 1 (Rattus norvegicus, UniProt O08725); assay: Inhibitory concentration against rat Growth hormone secretagogue receptor
# [6] = biological target: Growth hormone secretagogue receptor type 1 (Mus musculus, UniProt Q99P50); assay: Inhibitory concentration against mouse Growth hormone secretagogue receptor
# Chain of Growth hormone secretagogue receptor type 1 (Mus musculus, UniProt Q99P50) (Q99P50 whole entry): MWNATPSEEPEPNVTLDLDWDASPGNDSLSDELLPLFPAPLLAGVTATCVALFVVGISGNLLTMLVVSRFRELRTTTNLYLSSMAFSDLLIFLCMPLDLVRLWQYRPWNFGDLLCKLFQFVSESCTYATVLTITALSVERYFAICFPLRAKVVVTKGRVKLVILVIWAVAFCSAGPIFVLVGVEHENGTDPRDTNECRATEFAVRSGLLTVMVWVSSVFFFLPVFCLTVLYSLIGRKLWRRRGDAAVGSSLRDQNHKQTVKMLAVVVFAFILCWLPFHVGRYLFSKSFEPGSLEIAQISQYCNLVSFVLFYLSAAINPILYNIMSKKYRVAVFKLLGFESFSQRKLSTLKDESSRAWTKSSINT
# T1 sequence (Q92847 whole entry): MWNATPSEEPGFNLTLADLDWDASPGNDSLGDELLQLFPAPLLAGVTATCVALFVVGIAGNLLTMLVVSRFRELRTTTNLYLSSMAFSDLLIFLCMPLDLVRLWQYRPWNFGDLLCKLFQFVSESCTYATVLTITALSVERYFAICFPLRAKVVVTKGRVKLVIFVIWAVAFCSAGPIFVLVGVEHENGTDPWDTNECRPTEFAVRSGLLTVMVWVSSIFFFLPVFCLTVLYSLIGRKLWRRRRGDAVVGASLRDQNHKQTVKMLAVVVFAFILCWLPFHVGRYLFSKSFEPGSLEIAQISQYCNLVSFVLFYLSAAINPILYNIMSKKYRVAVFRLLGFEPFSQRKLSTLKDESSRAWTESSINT
# Chain of Growth hormone secretagogue receptor type 1 (Rattus norvegicus, UniProt O08725) (O08725 whole entry): as the sequence (Q99P50 whole entry) above, with S30P, S249A counted along it
structure (smiles),measurement,setting,value
CCN(CC)c1ccc(NC(=O)c2c(-c3c(Cl)cccc3Cl)noc2CCC2OCCCO2)cc1,IC50,[1],0.019 µM
same,IC50,[2],0.006 µM
CCN(CC)c1ccc(NC(=O)c2c(-c3c(Cl)cccc3Cl)noc2C)cc1,IC50,[3],0.13 µM
same,IC50,[1],0.18 µM
CCN(CC)c1ccc(NC(=O)c2c(-c3c(Cl)cccc3Cl)noc2CCCO)cc1,IC50,[1],0.308 µM
same,IC50,[2],0.132 µM
CCN(CC)c1ccc(NC(=O)c2c(-c3c(Cl)cccc3Cl)noc2CCN2CCN(C)C2=O)cc1,IC50,[1],0.01 µM
same,IC50,[2],0.021 µM
CCN(CC)[C@H]1CC[C@H](NC(=O)c2c(-c3c(Cl)cccc3Cl)noc2CCC2OCCCO2)CC1,IC50,[2],0.087 µM
same,IC50,[4],0.003 µM
CCN(CC)c1ccc(NC(=O)c2c(-c3c(Cl)cccc3Cl)noc2CCOC)cc1,IC50,[1],0.115 µM
same,IC50,[2],0.11 µM
CCN(CC)[C@H]1CC[C@H](NC(=O)c2c(-c3c(Cl)cccc3Cl)noc2CCN2CCCCC2=O)CC1,IC50,[1],0.19 µM
same,IC50,[2],0.139 µM
CCN(CC)c1ccc(NC(=O)c2c(-c3c(Cl)cccc3Cl)noc2CCC2CCCO2)cc1 (configuration not stated),IC50,[1],0.057 µM
same,IC50,[2],0.057 µM
CCN(CC)c1ccc(NC(=O)c2c(-c3c(Cl)cccc3Cl)noc2CCc2cccc3c2OCO3)cc1,IC50,[1],0.564 µM
same,IC50,[2],0.162 µM
CCN(CC)c1ccc(NC(=O)c2c(-c3c(Cl)cccc3Cl)noc2CCN2CCCC2=O)cc1,IC50,[1],0.018 µM
same,IC50,[2],0.018 µM
CCN(CC)c1ccc(NC(=O)c2c(-c3c(Cl)cccc3Cl)noc2CCC2CCCCO2)cc1 (configuration not stated),IC50,[1],0.102 µM
same,IC50,[2],0.039 µM
CCN(CC)c1ccc(NC(=O)c2c(-c3c(Cl)cccc3Cl)noc2C(C)C)cc1,IC50,[1],0.861 µM
same,IC50,[2],0.15 µM
CCN(CC)c1ccc(NC(=O)c2c(-c3c(Cl)cccc3Cl)noc2CCC2CCOCC2)cc1,IC50,[1],0.146 µM
same,IC50,[2],0.029 µM
CCCc1onc(-c2c(Cl)cccc2Cl)c1C(=O)Nc1ccc(N(CC)CC)cc1,IC50,[1],0.492 µM
same,IC50,[2],0.131 µM
CCN(CC)c1ccc(NC(=O)c2c(-c3c(Cl)cccc3Cl)noc2CN2CCCC2=O)cc1,IC50,[1],0.098 µM
same,IC50,[2],0.122 µM
CCN(CC)[C@H]1CC[C@H](NC(=O)c2c(-c3c(Cl)cccc3Cl)noc2CCC2CCCO2)CC1 (some centres not stated),IC50,[1],0.103 µM
same,IC50,[2],0.194 µM
CCc1onc(-c2c(Cl)cccc2Cl)c1C(=O)Nc1ccc(N(CC)CC)cc1,IC50,[1],0.319 µM
same,IC50,[2],0.147 µM
CCN(CC)c1ccc(NC(=O)c2c(-c3c(Cl)cccc3Cl)noc2CCC2OCCO2)cc1,IC50,[1],0.056 µM
same,IC50,[2],0.025 µM
CCN(CC)c1ccc(NC(=O)c2c(-c3c(Cl)cccc3Cl)noc2CCN2CCCCC2=O)cc1,IC50,[1],0.008 µM
same,IC50,[2],0.009 µM
CCN(CC)c1ccc(NC(=O)c2c(-c3c(Cl)cccc3Cl)noc2CCN(C)C(C)=O)cc1,IC50,[1],0.019 µM
same,IC50,[2],0.034 µM
CCN(CC)[C@H]1CC[C@H](NC(=O)c2c(-c3c(Cl)cccc3Cl)noc2CCc2ccc3c(c2)OCO3)CC1,IC50,[5],0.012 µM
same,IC50,[6],0.007 µM
same,IC50,[1],0.054 µM
same,IC50,[2],0.032 µM
CCN(CC)c1ccc(NC(=O)c2c(-c3c(Cl)cccc3Cl)noc2CCN2C(=O)CCC2(C)C)cc1,IC50,[1],0.015 µM
same,IC50,[2],0.039 µM
CCN(CC)c1ccc(NC(=O)c2c(-c3c(Cl)cccc3Cl)noc2CCc2ccccc2OC)cc1,IC50,[1],0.714 µM
same,IC50,[2],0.389 µM
CCN(CC)[C@H]1CC[C@H](NC(=O)c2c(-c3c(Cl)cccc3Cl)noc2C)CC1,IC50,[1],0.057 µM
same,IC50,[2],0.053 µM
CCN(CC)c1ccc(NC(=O)c2c(-c3c(Cl)cccc3Cl)noc2CCc2ccc3c(c2)OCO3)cc1,IC50,[1],0.093 µM
same,IC50,[2],0.047 µM
